These results are taken from PMC4390023 (The British journal of nutrition, 2013).

Entries after “also recorded” stand apart in the source; their conditions may differ.

One series deals with RARγ. The settings on record: cited from earlier work.
The test system of another series is RARα. The settings on record: cited from earlier work.
A further series has as its system RARβ. Conditions: cited from earlier work.
For series [1] the following is noted: cited from earlier work; for Estimates of bioactivity in rats, that of ROH: ref estimates of the 1950's.
The nature of a further series: Study 1 growth assay. The settings on record: for Bioactivity compared with retinol: from body weights and area-under-the-response curves, equimolar 50 nmol/d; for Area-under-the growth curve, difference from control / Bioactivity from area-under-the growth curve, % of retinol / Bioactivity from final body weight, % of retinol / Final body weight / Area-under-the growth curve: rats, 50 nmol/d for 5 weeks; for Bioactivity from area-under-the growth curve, % of retinol: control subtracted, relative to retinol group; for Bioactivity from final body weight, % of retinol: difference from control relative to retinol group; for Final body weight / Area-under-the growth curve: mean, n 10; for Area-under-the growth curve: trapezoidal. The series is classed as in vivo, rat. An outline of the steps: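 Weanling (21-d) male Sprague Dawley rats (n 40) were fed a vitamin A-deficient diet and weighed daily. At week 9 they were split into four weight-matched groups (n 10) and given 50 nmol/d oral retinoid acetate in 100 µl cottonseed oil, or vehicle alone. Rats were killed 5 weeks after dosing began. Body-weight AUC was by trapezoidal approximation, and bioactivity from ending weights versus the retinol group. ANOVA; means (SD).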

Series [2] can be described thus: Study 1 tissue and serum ROH, αR and DR by HPLC. The series is classed as in vivo, rat. The settings on record: for Lung ROH concentration / Spleen ROH concentration: rats, 50 nmol/d oral, 5 weeks, mean, n 10.
For series [3] the following is noted: rats maintained on DR; cited from earlier work.
For the next series, the system named is retinol transporter. Conditions: cited from earlier work.
For series [4] the following is noted: high doses given to dams; not to the extent of retinoic acid alone; cited from earlier work.
Series [5] can be described thus: Study 2 interaction study: graded αR with 70 nmol ROH/d, serum and liver. The series is classed as in vivo, rat. Conditions: for Liver αR / Total dose liver retention: 3 weeks. Put shortly:
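Each received oral daily 70 nmol reference retinoid plus 0, 17.5, 35 or 70 nmol test retinoid (as acetate) in 100 µl cottonseed oil. Rats were killed after 3 weeks. Serum and saponified liver were run on isocratic C18 HPLC-UV in acetonitrile:water 87.5:12.5 with 10 mM ammonium acetate. ANOVA; means (SD).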

For series [6] the following is noted: in vitro and in vivo models; cited from earlier work.
A short description of series [7]: Study 3 retinol and α-retinol in liver, kidney and serum after the final dose. It is filed as in vivo, rat. Conditions: for Liver αR: 3.5 µmol/day for 21 days, n 5.
For the next series, the system named is apo-RBP. Conditions: cited from earlier work.
Series [8] is described as follows: Study 3 toxicity study: serum chemistry panel and liver histology. The series is classed as in vivo, rat. Conditions: 3.5 µmol/d for 21 d; for Hepatotoxicity: rats killed 1, 8 and 15 d after the last dose.
The conditions of series [9]: given intraperitoneally; cited from earlier work.

Regarding `CC1=C(/C=C/C(C)=C/C=C/C(C)=C/C(=O)O)C(C)(C)CC=C1` [3,4-Didehydroretinoic acid], the “Affinity for RARγ” value with RARγ is “same affinity as retinoic acid”. Moreover, in the series on RARα, the “Affinity for RARα” value was “same affinity as retinoic acid”. The “Affinity for RARβ” value with RARβ was “same affinity as retinoic acid”.
On to `CC1=C(/C=C/C(C)=C/C=C/C(C)=C/CO)C(C)(C)CC=C1` [3,4-Didehydroretinol, 3,4-didehydroretinol], for which, in series [1], the “Biological activity compared with ROH” value is 40% and the “Estimates of bioactivity in rats, that of ROH” value is 40%. Besides, in “Study 1 growth assay”, the “Bioactivity compared with retinol” value is 120–130%; the “Area-under-the growth curve, difference from control” value is given as 1000; the “Bioactivity from area-under-the growth curve, % of retinol” value was 127%; the “Bioactivity from final body weight, % of retinol” value came to 119%. Also, in “Study 1 growth assay”, the Final body weight was determined as 560 g and the Area-under-the growth curve amounted to 1867 g·days. In series [2], the “Lung ROH concentration” value is on record as “not detected” and the “Spleen ROH concentration” value is “not detected”. Further, the “Serum DR in DR-dosed rats, times less than serum ROH in ROH-dosed rats” value in series [2] (study 1) is 2.6 times. Further, the Retina integrity result in [3] is given as “normal retina integrity”. Further, in the series with retinol transporter, the “Rate of carriage by the retinol transporter from the intestine” value is listed as “at the same rate as ROH”.
As for `CC(=O)OC/C=C(C)/C=C/C=C(C)/C=C/C1=C(C)C=CCC1(C)C` [3,4-didehydroretinyl acetate], in [4], the Terata in fetuses result was “caused terata in fetuses”.
On to `CC1=C(/C=C/C(C)=C/C=C/C(C)=C/CO)C(C)(C)CCC1` [Retinol, retinol, reference compound], for which, in “Study 1 growth assay”, the “Area-under-the growth curve, difference from control” value is 787; the “Bioactivity from area-under-the growth curve, % of retinol” value amounted to 100%; the “Bioactivity from final body weight, % of retinol” value is 100%; the Final body weight is listed as 546 g. The Area-under-the growth curve in the series “Study 1 growth assay” was 1654 g·days. Also, the “Kidney ROH relative to liver ROH” value in series [2] (study 1) was determined as 7 times. Besides, the “Liver reserves, times less than deficiency cut-off (<70 nmol ROH/g liver)” value in series [2] (study 1, ROH group) is recorded as 14 times.
`CC(=O)OC/C=C(C)/C=C/C=C(C)/C=C/C1=C(C)CCCC1(C)C` [retinyl acetate, reference compound]: in series [4], the Terata in fetuses entry is given as “caused terata in fetuses”.
Consider `CC1=CCCC(C)(C)C1/C=C/C(C)=C/C=C/C(C)=C/CO` (stereo not drawn) [α-Retinol, α-retinol], for which, in [5] (17.5 nmol αR/d + 70 nmol ROH/d), the “Liver αR” value was 262 (SD 34) nmol/liver and the “Total dose liver retention” value was 71.3%. In series [5] (35 nmol αR/d + 70 nmol ROH/d), the “Liver αR” value is on record as 449 (SD 23) nmol/liver and the “Total dose liver retention” value turned out to be 61.1%. For the same compound, in [5] (70 nmol αR/d + 70 nmol ROH/d), the “Liver αR” value is given as 893 (SD 138) nmol/liver and the “Total dose liver retention” value stood at 60.7%. Also, the “Serum αR” value in series [5] (study 2, 17.5-70 nmol αR/d + 70 nmol ROH/d) was “undetectable”. Further, in series [5] (study 2, with 70 nmol ROH/d), the “Cumulative αR doses recovered in the liver” value is 61–71%. Further, in series [1], the “Activity relative to retinol (ROH), growth-promoting activity in rats” value is recorded as 2.1%; the Bioactivity is 2.6%; the “Estimates of bioactivity in rats, that of ROH” value was 2%. The “Biopotency versus US Pharmacopeia Vitamin A Reference Standard” value in series [1] (rat growth and liver storage bioassays) is on record as “approximately 2%”. Also, in series [1] (ref previous reports), the “Biopotency of all-trans-retinyl acetate” value was 2%. Moreover, the “Growth rate relative to ROH” value in the series “Study 1 growth assay” (classic growth assay, 50 nmol/d) was “about 50%”. Also, in “Study 1 growth assay”, the “Bioactivity compared with retinol” value is on record as 40–50%; the “Area-under-the growth curve, difference from control” value was 298; the Final body weight stood at 508 g; the Area-under-the growth curve was found to be 1165 g·days. Also, the “Induction of signs of hypervitaminosis A” value in series [6] is on record as “very effective at inducing signs of hypervitaminosis A”. For the same compound, in series [2], the “Lung ROH concentration” value is “not detected” and the “Spleen ROH concentration” value is on record as “not detected”. Moreover, in series [2] (study 1, ROH not made available), the “Cumulative αR doses recovered in the liver” value was 0.3%. In addition, the “Serum ROH concentration” value in series [2] (study 1, rats fed 50 nmol/d) was no more than 0.10 µmol/L. For the same compound, the “α-Retinyl esters circulating in the blood, share of total retinol” value in [7] (at αR concentrations >1.7 µmol/g liver) is given as greater than 10%. In addition, the “Binding in vitro with apo-RBP” value with apo-RBP was “failed to bind”. Further, in series [8], the “Toxicity compared with control rats” value was “No toxicity was evident” and the Hepatotoxicity result was “no hepatotoxicity occurred”. Also, in [8] (liver sections, hematoxylin and eosin), the Stellate cell hypertrophy result is on record as “No stellate cell hypertrophy was detected”.
Regarding `CC(=O)OC/C=C(C)/C=C/C=C(C)/C=C/C1C(C)=CCCC1(C)C` (stereo not drawn) [α-retinyl acetate], the “Liver αR” value worked out at 2300 nmol/g in series [7] (day 1 after final dose), 1750 nmol/g in series [7] (day 8 after final dose) and 1770 nmol/g in [7] (day 15 after final dose). For the same compound, the Hepatotoxicity entry in series [8] was “No hepatic toxicity was observed; also recorded: No hepatotoxicity was noted”. Further, the Growth of hamsters result in series [9] is “sustains growth of hamsters”.
